# Assay results of several laboratories.
# Lines come from different studies, so protocols differ.
# EGFR L861Q: Epidermal growth factor receptor (EGFR, Homo sapiens, UniProt P00533, L861Q)
# EGFR del747-752/P753S: Epidermal growth factor receptor (EGFR, Homo sapiens, UniProt P00533, del747-752/P753S)
# EGFR del747-750/T751S: Epidermal growth factor receptor (EGFR, Homo sapiens, UniProt P00533, del747-750/T751S)
# EGFR G719C: Epidermal growth factor receptor (EGFR, Homo sapiens, UniProt P00533, G719C)
# EGFR: Epidermal growth factor receptor (EGFR, Homo sapiens, UniProt P00533)
# EGFR del746-750: Epidermal growth factor receptor (EGFR, Homo sapiens, UniProt P00533, del746-750)
Structure (SMILES),target,read-out,mode,method,tested at,endpoint,result
Cc1ccc(NC(=O)c2ccc(C)c(C(F)(F)F)c2)cc1C#Cc1nn(C2CCC(O)CC2)c2ncnc(N)c12 (stereo not drawn),EGFR L861Q,cell-free assay,,,10 µM,remaining signal,0%
Cc1cnc(NC2CCOCC2)nc1-n1cnc(C(=O)NC(CN)c2cc(F)cc(Cl)c2)c1 (stereo not drawn),EGFR L861Q,enzyme activity,inhibitor,radiometric,1 µM,remaining activity,108%
CNC(=O)Nc1ccc2c(c1)[C@@]1(CC2)OC(=O)N(CC(=O)N(Cc2ccc(F)cc2)[C@@H](C)C(F)(F)F)C1=O,EGFR del747-752/P753S,cell-free assay,,competition with immobilised ligand,1 µM,remaining binding,85%
Nc1ncnc2occ(-c3ccc(NC(=O)Nc4cc(C(F)(F)F)ccc4F)cc3)c12,EGFR del747-750/T751S,cell-free assay,,,20 µM,remaining signal,27%
CSc1cccnc1N1CCN(Cc2nc3ccccc3[nH]2)CC1,"Epidermal growth factor receptor (EGFR, Homo sapiens, UniProt P00533, L858R)",cell-free assay,,competition with immobilised ligand,1 µM,remaining binding,100%
N[C@@H]1CCN(c2nccc(-c3cnn4ncccc34)n2)C1,EGFR G719C,binding,,,1 µM,remaining binding,83%
O=C(NCc1ncc(C(F)(F)F)cc1Cl)c1ccc2c(c1)C1(CCS(=O)(=O)CC1)[C@@H](C1CC1)N2S(=O)(=O)c1ccc(F)cc1,EGFR del747-750/T751S,cell-free assay,,competition with immobilised ligand,1 µM,remaining binding,79%
CN(CCCC(F)(F)F)c1nccc(-c2cnn3ncccc23)n1,EGFR,binding,,,1 µM,remaining binding,86%
CCCCN(CCCC)C(=O)CN1C[C@@H](c2cc(OC)c3c(c2)OCO3)[C@H](C(=O)O)[C@H]1CC(C)(C)CCC,EGFR del747-752/P753S,cell-free assay,,competition with immobilised ligand,1 µM,remaining binding,75.9%
c1cnn2ncc(-c3ccnc(N4CCC45COC5)n3)c2c1,EGFR del746-750,binding,,,1 µM,remaining binding,89%
Cc1cc(NC(=O)c2cccc3cc(-c4cccc5[nH]nc(N)c45)ccc23)ccc1F,EGFR,enzyme activity,inhibitor,,0.1 µM,activity vs control,103%
C[C@@H]1CCN(c2nccc(-c3cnn4ncccc34)n2)C1,EGFR G719C,binding,,,1 µM,remaining binding,87%
Cc1ccc(C(=O)Nc2ccc(CN3CCN(C)CC3)c(C(F)(F)F)c2)cc1C#Cc1cnc2cccnn12,EGFR del746-750,cell-free assay,,,23.5 nM,remaining signal,64%
Cc1c(NC(=O)c2cc(C(N)=O)nc3cc(F)ccc23)c(C(F)(F)F)nn1Cc1ccc(C#N)cc1,"Epidermal growth factor receptor (EGFR, Homo sapiens, UniProt P00533, del752-759)",cell-free assay,,competition with immobilised ligand,1 µM,remaining binding,79%
CN(C)c1nccc(-c2cnn3ncccc23)n1,"Epidermal growth factor receptor (EGFR, Homo sapiens, UniProt P00533, G719S)",binding,,,1 µM,remaining binding,100%
